In PubChem BioAssay:
Results filed as inconclusive are left out.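 The calls were made as follows, unless noted: active = inhibition over a set limit, the all-compound mean plus 3 SD, in both replicate runs; inconclusive = over that limit in just one replicate run; inactive = at or under that limit in both runs.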

Key:
[1] = OD615 S. cerevisiae growth inhibition, permissive medium, pilot counter-assay, permissive growth control for S. cerevisiae lifespan shortening project (AID 705;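 active = growth inhibition above 25% in both replicates, a cutoff set 3 SD above the mean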); conditions: OD615, 24 h, at 10 µM, active compounds read high
Procedure, shortened: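 Material: engineered DeaD yeast; Compound: one dose 10 µM, DMSO 0.25% final; Detection: absorbance (optical density) at 615 nm; Buffer or medium: permissive raffinose/galactose medium; Timing: 24 h exposure, 30 °C.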

[2] = Restrictive medium S. cerevisiae growth inhibition, OD615, pilot screen of yeast lifespan reduction project, restrictive growth control (AID 706;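 active = growth inhibition above a set limit, 3 SD over mean compound inhibition, in both replicates, cut at about 43% in these data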;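 also: modified DeaD lifespan yeast strain shifted to restrictive glucose medium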); conditions: OD615, 48 h, at 10 µM, active compounds read high
Procedure, shortened: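 Buffer or medium: restrictive glucose medium (CSMM-D); test system: modified S. cerevisiae; doses: single dose of 10 µM compound final, 0.25% DMSO; schedule: 48 h compound exposure at 30 °C; detection: absorbance (optical density) measured at 615 nm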

[3] = viability gain of MRP-1-high H69AR cells under doxorubicin, pilot screen, MRP-1 activator project, CellTiter-Glo, duplicate (AID 807;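 active = viability increase at or above a cutoff of the median across tested compounds plus 3 SD, cut at about 8.5% in these data, passing the limit was not always enough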;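 also: compound pretreatment 18-22 h then 72 h combined with doxorubicin; 0% = doxorubicin alone and 100% = vehicle without doxorubicin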); conditions: H69AR viability with doxorubicin, CellTiter-Glo luminescence; at 10 µM; active compounds read high
[4] = growth suppression of beta-catenin knockout HCT116, pilot screen, human colon tumor cells (AID 823;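 active = cell viability at or below a set limit in both duplicate runs, the limit being the all-compound median minus 4 SD, cut at about 23% in these data, passing the limit was not always enough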;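 also: 0% = wells killed by 20 µM Hyamine and 100% = untreated DMSO cell wells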); conditions: CellTiter-Glo, 60 h, at 10 µM, active compounds read low
[5] = growth suppression of PTEN-deleted HCT116, pilot screen, cell-based, HCT116 clonal line, CellTiter-Glo (AID 824;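 active = viability at or below 27.92% in each of two runs, the all-compound median minus 4 SD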;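 also: 0% = 20 µM Hyamine control and 100% = vehicle cell control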); conditions: 60 h, at 10 µM, active compounds read low
[6] = inhibitors of the yeast RAM network, pilot screen, dse1pr::URA3 reporter, 5-FOA selection (AID 869);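 also: 0% = DMSO wells with no growth and 100% = 10 µM 1-NA-PP1 with full growth; RAM network block rescues cells from 5-FOA so hits raise OD615 growth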; conditions: S. cerevisiae dse1pr::URA3 5-FOA growth, OD615, 2 d; at 10 µM; active compounds read high; strain carries analog-sensitive mutant Cbk1 kinase
[7] = RAM signaling pathway blockade in yeast – S. cerevisiae, Pdr1DBD-CYC8 efflux-inhibited sensitized strain, primary screen (AID 1298;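 active = RAM network inhibition above 8.4% in each of two replicates, 3 SD over the compound average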;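 also: 0% = DMSO untreated cells without growth and 100% = 10 µM 1-NA-PP1 full growth; higher means more yeast growth rescued from 5-FOA killing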); conditions: S. cerevisiae cbk1-as DSE1-URA3 strain, 5-FOA growth OD615, 2 d; at 50 µM; active compounds read high

O=C(c1oc(=O)c2ccccc2c1-c1ccccc1)N1CCN(C2CCCCC2)CC1
inactive: growth inhibition [1] -7.33% | growth inhibition [2] -0.045% | viability increase [3] -1.86% | viability [4] 95.5% | viability [5] 97.4% | inhibition [6] 1.16% | RAM network inhibition [7] 6.22%

CC(=O)Oc1ccc(N2C(=O)C3C4C=CC(O4)C3C2=O)cc1 (configuration not stated)
inactive: growth inhibition [1] 14.2% | growth inhibition [2] 27.7% | viability increase [3] -1.46% | viability [4] 92.1% | viability [5] 101% | inhibition [6] 2.19% | RAM network inhibition [7] 0.14%

COc1ccc(N(C)S(=O)(=O)c2cccc(C(=O)NC3=NCCS3)c2)cc1
inactive: growth inhibition [1] -4.93% | growth inhibition [2] -1.7% | viability increase [3] -1.55% | viability [4] 91.6% | viability [5] 89.8% | inhibition [6] 1.13% | RAM network inhibition [7] 2.28%

COc1ccc(NC(=O)CSc2nnc(Cn3c(=O)sc4ccccc43)n2C)cc1OC
inactive: growth inhibition [1] -10.7% | growth inhibition [2] -14.9% | viability increase [3] -2.38% | viability [4] 86.5% | viability [5] 92.2% | inhibition [6] 1.91% | RAM network inhibition [7] 4.34%

O=C(CCNS(=O)(=O)c1cccc2nonc12)NCCc1ccc(Cl)cc1
inactive: growth inhibition [1] -2.56% | growth inhibition [2] -9.13% | viability increase [3] 5.07% | viability [4] 90% | viability [5] 101% | inhibition [6] -0.08% | RAM network inhibition [7] 3%

Cc1cccc(OCCn2c(=O)n(C)c3ccccc32)c1
inactive: growth inhibition [1] -9.27% | growth inhibition [2] -5.27% | viability increase [3] -2.39% | viability [4] 85.3% | viability [5] 83% | inhibition [6] 0.755% | RAM network inhibition [7] 0.1%

CCOc1ccc(N(CC(=O)Nc2cccc(F)c2)S(=O)(=O)c2c(C)noc2C)cc1
inactive: growth inhibition [1] -3.51% | growth inhibition [2] -8.12% | viability increase [3] -5.24% | viability [4] 66.5% | viability [5] 56.2% | inhibition [6] 3.33% | RAM network inhibition [7] 5.5%

COc1cc(C2NC(=O)NC(C)=C2C(=O)OCc2ccc(C)cc2)cc(OC)c1O (configuration not stated)
inactive: growth inhibition [1] -12.9% | growth inhibition [2] -10.8% | viability increase [3] 3.29% | viability [4] 89.9% | viability [5] 82.1% | inhibition [6] 0.03% | RAM network inhibition [7] 0.58%

CC(=O)c1sc(NC(=O)c2ccco2)nc1-c1ccccc1
inactive: growth inhibition [1] -6.58% | growth inhibition [2] 6.05% | viability increase [3] -1.39% | viability [4] 103% | viability [5] 87.7% | inhibition [6] 1.87% | RAM network inhibition [7] 1.69%

Cc1ccc(C(C(=O)NC2CCCC2)N2CCCCC2)cc1 (configuration not stated)
inactive: growth inhibition [1] -2.54% | growth inhibition [2] -13.5% | viability increase [3] -1.32% | viability [4] 86.9% | viability [5] 90.6% | inhibition [6] 2.38% | RAM network inhibition [7] 5.61%

O=C(NCCCNC(=O)c1cccs1)c1cccs1
inactive: growth inhibition [1] 3.77% | growth inhibition [2] -0.395% | viability increase [3] 0% | viability [4] 96.6% | viability [5] 108% | inhibition [6] 1.09% | RAM network inhibition [7] 5.26%

CCOC(=O)NC(Nc1ncccn1)(C(F)(F)F)C(F)(F)F
inactive: growth inhibition [1] 0.98% | growth inhibition [2] -5.49% | viability increase [3] -3.34% | viability [4] 94.4% | viability [5] 97.5% | inhibition [6] 1.17% | RAM network inhibition [7] 0.47%

CCCCC(CC)CNC(=O)c1cccs1 (configuration not stated)
inactive: growth inhibition [1] 6.58% | growth inhibition [2] 13.6% | viability increase [3] 0.39% | viability [4] 79.2% | viability [5] 85.8% | inhibition [6] -0.705% | RAM network inhibition [7] -1.28%

CCc1cc(C(=O)Cc2cnn(-c3ccccc3)c2)c(O)cc1O
inactive: growth inhibition [1] -6.31% | growth inhibition [2] -9.12% | viability increase [3] -2.95% | viability [4] 101% | viability [5] 99.1% | inhibition [6] 1.42% | RAM network inhibition [7] 3.54%

Cc1cc(NC(=O)c2cc3n(n2)C(C(F)(F)F)CC(c2ccco2)N3)no1 (configuration not stated)
inactive: growth inhibition [1] 5.72% | growth inhibition [2] 5.53% | viability increase [3] -0.69% | viability [4] 98.8% | viability [5] 94.6% | inhibition [6] 0.475% | RAM network inhibition [7] 1.13%

CC(=O)CC(=O)Nc1cccc2c1CCCC2
inactive: growth inhibition [1] -1.4% | growth inhibition [2] -1.66% | viability increase [3] -1.76% | viability [4] 92.6% | viability [5] 91.5% | inhibition [6] -0.665% | RAM network inhibition [7] 1.72%

COc1ccccc1C1NC(=O)NC(C)=C1C(=O)OC1CCCCC1 (configuration not stated)
inactive: growth inhibition [1] -4.16% | growth inhibition [2] -6.71% | viability increase [3] 0.87% | viability [4] 97.5% | viability [5] 92.3% | inhibition [6] 2.65% | RAM network inhibition [7] 2.9%

Cc1[nH]c2ccccc2c1SCCN
inactive: growth inhibition [1] -9.76% | growth inhibition [2] -12.4% | viability increase [3] -5.96% | viability [4] 73.9% | viability [5] 62.9% | inhibition [6] 2.34% | RAM network inhibition [7] 1.7%

CSc1nc2ccc(NS(=O)(=O)c3ccc4c(c3)OCCO4)cc2s1
inactive: growth inhibition [1] 0.175% | growth inhibition [2] 0.53% | viability increase [3] 0.31% | viability [4] 90.8% | viability [5] 88.4% | inhibition [6] 0.865% | RAM network inhibition [7] 5.46%

COc1cccc(OCC(=O)N(Cc2nc(-c3ccc(Cl)cc3)no2)C(C)C)c1
inactive: growth inhibition [1] -4.67% | growth inhibition [2] -2.81% | viability increase [3] 2.88% | viability [4] 91% | viability [5] 89.7% | inhibition [6] 3.32% | RAM network inhibition [7] 3.59%

COc1cccc(C(c2sc3ncnn3c2O)N2CCc3ccccc3C2)c1 (configuration not stated)
inactive: growth inhibition [1] -0.12% | growth inhibition [2] 2.29% | viability increase [3] 2.58% | viability [4] 104% | viability [5] 93.2% | inhibition [6] 1.8% | RAM network inhibition [7] 11.3%

Cc1cc(C)n(-c2nc(C)nc(NCc3ccccc3)n2)n1
inactive: growth inhibition [1] -17.5% | growth inhibition [2] -11.6% | viability increase [3] -2.88% | viability [4] 88.4% | viability [5] 82.7% | inhibition [6] 0.215% | RAM network inhibition [7] 0.98%

CC(=O)c1ccc(NC(=O)CSc2nnc(Cn3c(=O)sc4ccccc43)n2C)cc1
inactive: growth inhibition [1] -0.18% | growth inhibition [2] 14.4% | viability increase [3] -1.49% | viability [4] 100% | viability [5] 101% | inhibition [6] 0.83% | RAM network inhibition [7] 3.42%

O=C(NCCc1ccc(Cl)cc1)c1nnc(Cc2ccc(Cl)cc2)o1
inactive: growth inhibition [1] -3.81% | growth inhibition [2] 3.52% | viability increase [3] 0.2% | viability [4] 103% | viability [5] 103% | inhibition [6] 2.82% | RAM network inhibition [7] 7.52%

CCCC(=O)Nc1nc2ccc(OCC)cc2s1
inactive: growth inhibition [1] -2.23% | growth inhibition [2] -0.195% | viability increase [3] 0.26% | viability [4] 86.8% | viability [5] 85.7% | inhibition [6] 0.615% | RAM network inhibition [7] 2.15%

Fc1cccc(CSc2nc3ccncc3[nH]2)c1
inactive: growth inhibition [1] -13.4% | growth inhibition [2] -9.72% | viability increase [3] -0.81% | viability [4] 94.9% | viability [5] 79.7% | inhibition [6] 1.6% | RAM network inhibition [7] 7.53%

N#CC1=C(SCC(N)=O)NC(=O)CC1c1ccccc1Cl (configuration not stated)
inactive: growth inhibition [1] -3.39% | growth inhibition [2] -17.1% | viability increase [3] -2.43% | viability [4] 98% | viability [5] 96.5% | inhibition [6] 0.635% | RAM network inhibition [7] -0.49%

CCOC(=O)N1CCN(C(=O)CSc2nnc(-c3ccc(C)c(C)c3)o2)CC1
inactive: growth inhibition [1] -1.67% | growth inhibition [2] 1.73% | viability increase [3] -2.44% | viability [4] 111% | viability [5] 97.4% | inhibition [6] 2.31% | RAM network inhibition [7] 4.67%

O=C(c1cc(-c2ccccc2O)on1)N1CCCC1
inactive: growth inhibition [1] -4.15% | growth inhibition [2] -3.9% | viability increase [3] -4.17% | viability [4] 105% | viability [5] 90.7% | inhibition [6] 3.37% | RAM network inhibition [7] 6.42%

O=C(Nc1nccs1)C12CC3CC(C1)CC(C(=O)Nc1nccs1)(C3)C2
inactive: growth inhibition [1] 1.86% | growth inhibition [2] 28.3% | viability increase [3] -2.85% | viability [4] 75.3% | viability [5] 78.7% | inhibition [6] 1.25% | RAM network inhibition [7] 2.5%

CCC(C)NC(=O)C1CCC(=O)N(c2ccc3c(c2)OCO3)C1c1ccc(OC)cc1 (configuration not stated)
inactive: growth inhibition [1] 0.49% | growth inhibition [2] -0.06% | viability increase [3] -1.78% | viability [4] 103% | viability [5] 100% | inhibition [6] 1.02% | RAM network inhibition [7] 4.2%

COc1ccc(CN2CCN(C(=O)c3ccco3)CC2)cc1OCc1ccccc1
inactive: growth inhibition [1] -9.2% | growth inhibition [2] -18.8% | viability increase [3] -2.34% | viability [4] 88% | viability [5] 83.3% | inhibition [6] 0.95% | RAM network inhibition [7] 2.98%

CC(=O)N1CCc2c(sc(NC(=O)CN3C(=O)CCC3=O)c2C(N)=O)C1
inactive: growth inhibition [1] -11.6% | growth inhibition [2] -14.8% | viability increase [3] -1.16% | viability [4] 100% | viability [5] 99.3% | inhibition [6] 1.53% | RAM network inhibition [7] 2.93%

O=C(c1cc2nc(-c3ccco3)cc(C(F)(F)F)n2n1)N1CCCCCC1
inactive: growth inhibition [1] -9.02% | growth inhibition [2] -9.3% | viability increase [3] -3.73% | viability [4] 86.3% | viability [5] 83.7% | inhibition [6] 0.805% | RAM network inhibition [7] 3.38%

O=C(CSCC(=O)N1CCOCC1)Nc1nc(-c2ccc3c(c2)OCO3)cs1
inactive: growth inhibition [1] -15% | growth inhibition [2] -3.92% | viability increase [3] -3.99% | viability [4] 100% | viability [5] 97.3% | inhibition [6] 0.47% | RAM network inhibition [7] 6.38%

NC(=O)CSc1ncc(-c2ccccc2)[nH]1
inactive: growth inhibition [1] -4.49% | growth inhibition [2] -3.75% | viability increase [3] -3.58% | viability [4] 101% | viability [5] 93.7% | inhibition [6] 0.715% | RAM network inhibition [7] 4.43%
